Laboratory results: paper PMC7397737 (Chemical research in toxicology, 2019)
“And” between values parts separate entries of the source, which are not always exact repeats. Equal entries are not always repeated. Blank lines part the entries; values can stand above or below the molecule they belong to.

How the values were obtained:
[1] = test system: CYPs in pooled mouse liver microsomes (MLMs); test: Chemical inhibition of 1′-hydroxyelemicin formation in liver microsomes; format: in vitro ADME; conditions: 50 μM elemicin, MLMs 0.5 mg/mL, 40 min
C57BL/6J mice [2] = test: Experiment 3: high-oleic acid diet with 1′-hydroxyelemicin in mice; format: in vivo, mouse; conditions: high-oleic acid diet + 100 mg/kg 1′-hydroxyelemicin 3 days
[3] = test system: stearoyl-CoA desaturase 1 (SCD1); test: Hepatic Scd1 mRNA; format: in vivo, mouse; conditions: for mRNA levels of Scd1 in liver: qPCR, vs control mice
How it was run: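 C57BL/6J mice (n = 6; n = 4 in SCD1-inhibitor study) gavaged with test compound 100 mg/kg every 24 h ×3, vehicle 0.5% CMC-Na. Where used, SCD1 inhibitor (DMSO/Tween 80/saline 1:2:97) was given i.p. twice daily, 10 mg/kg/day, starting before first dose. Liver flash-frozen. Western: RIPA/PMSF lysate, 10 μg protein, 10% SDS-PAGE, PVDF, ECL detection. mRNA by qRT-PCR.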

C57BL/6J mice [4] = test: Experiment 4: SCD1 suppression by A939572 with 1′-hydroxyelemicin in mice; format: in vivo, mouse; conditions: A939572 10 mg/kg/day i.p. + 100 mg/kg 1′-hydroxyelemicin
C57BL/6J mice [5] = test: Experiment 1: toxicity of elemicin in mice, 3 weeks; format: in vivo, mouse
human recombinant CYP2A6 = biological target: T1, human recombinant CYP2A6 (Homo sapiens, UniProt P11509); test: Kinetics of elemicin 1′-hydroxylation by recombinant CYP2A6; format: in vitro ADME
T1 sequence (P11509 1-494): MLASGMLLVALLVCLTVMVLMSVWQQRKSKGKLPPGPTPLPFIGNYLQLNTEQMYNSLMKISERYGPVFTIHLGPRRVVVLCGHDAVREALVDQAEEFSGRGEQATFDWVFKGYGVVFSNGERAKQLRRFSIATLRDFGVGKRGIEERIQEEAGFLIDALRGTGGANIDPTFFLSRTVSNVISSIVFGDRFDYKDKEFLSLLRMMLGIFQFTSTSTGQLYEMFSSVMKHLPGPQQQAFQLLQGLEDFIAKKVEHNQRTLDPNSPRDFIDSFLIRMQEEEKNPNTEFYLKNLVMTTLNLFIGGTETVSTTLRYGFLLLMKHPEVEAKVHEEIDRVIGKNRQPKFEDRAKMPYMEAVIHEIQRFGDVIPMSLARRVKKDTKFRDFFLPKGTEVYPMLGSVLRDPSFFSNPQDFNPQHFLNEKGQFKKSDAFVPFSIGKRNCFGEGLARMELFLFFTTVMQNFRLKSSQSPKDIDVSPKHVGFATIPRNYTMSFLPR

human recombinant CYP1A1 = biological target: T2, human recombinant CYP1A1 (Homo sapiens, UniProt P04798); test: Kinetics of elemicin 1′-hydroxylation by recombinant CYP1A1; format: in vitro ADME
T2 sequence (P04798 1-512): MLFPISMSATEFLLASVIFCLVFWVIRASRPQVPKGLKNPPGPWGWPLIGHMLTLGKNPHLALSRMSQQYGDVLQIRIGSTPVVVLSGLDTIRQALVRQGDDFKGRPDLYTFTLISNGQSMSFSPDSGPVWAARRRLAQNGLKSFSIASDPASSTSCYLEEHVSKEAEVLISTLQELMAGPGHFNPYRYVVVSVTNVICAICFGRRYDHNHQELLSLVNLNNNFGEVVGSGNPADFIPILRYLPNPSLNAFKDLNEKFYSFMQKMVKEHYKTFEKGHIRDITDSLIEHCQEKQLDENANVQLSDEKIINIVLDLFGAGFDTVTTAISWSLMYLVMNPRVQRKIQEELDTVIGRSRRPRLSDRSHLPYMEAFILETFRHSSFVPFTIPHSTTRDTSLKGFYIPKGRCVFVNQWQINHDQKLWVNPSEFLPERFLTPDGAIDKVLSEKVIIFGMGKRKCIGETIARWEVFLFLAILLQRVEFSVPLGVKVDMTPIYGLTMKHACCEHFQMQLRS

C57BL/6J mice [6] = test: Experiment 6: elemicin versus 1′-hydroxyelemicin toxicity at the same dose; format: in vivo, mouse
C57BL/6J mice [7] = test: Experiment 5: alpha-naphthoflavone with elemicin in mice; format: in vivo, mouse; conditions: alpha-naphthoflavone 80 mg/kg/day i.p. + elemicin 500 mg/kg oral for 7 days
[8] = mouse, in vivo, 100 mg/kg
[9] = substrate: C=CCc1cc(OC)c(OC)c(OC)c1; test: Kinetics of elemicin 1′-hydroxylation by recombinant CYP1A2; format: in vitro ADME, human; conditions: other: 1′-hydroxyelemicin formation from elemicin, mean ± SD
[10] = substrate: C=CCc1cc(OC)c(OC)c(OC)c1; test: Kinetics of elemicin 1′-hydroxylation by recombinant CYP2A6; format: in vitro ADME, human; conditions: other: 1′-hydroxyelemicin formation from elemicin, mean ± SD
[11] = substrate: C=CCc1cc(OC)c(OC)c(OC)c1; test: Kinetics of elemicin 1′-hydroxylation by recombinant CYP1A1; format: in vitro ADME, human; conditions: other: 1′-hydroxyelemicin formation from elemicin, mean ± SD
[12] = substrate: C=CCc1cc(OC)c(OC)c(OC)c1; test: Kinetics of elemicin 1′-hydroxylation by recombinant CYP2C19; format: in vitro ADME, human; conditions: other: 1′-hydroxyelemicin formation from elemicin, mean ± SD
[13] = elemicin 500 mg/kg oral, 3 weeks
[14] = 500 mg/kg oral every 24 h for 3 weeks, vs control group
[15] = 500 mg/kg oral, 3 weeks, vs control group
[16] = 1′-hydroxyelemicin 100 mg/kg oral, 3 days

- inhibitory effect against 1′-hydroxyelemicin generation ([1]; inhibitor 10 μM (CYP3A4)): relative higher inhibitory effects
Molecule: CC(=O)N1CCN(c2ccc(OCC3COC(Cn4ccnc4)(c4ccc(Cl)cc4Cl)O3)cc2)CC1 (stereo not shown) [ketoconazole]

Molecule: CCCCCCCC/C=C\CCCCCCCC(=O)O [oleic acid]
- 16:1-LPC, 18:1-LPC and 18:2-LPC levels in plasma (C57BL/6J mice [2]): ameliorated the decrease
- ratios of 18:1-LPC to 18:0-LPC and 16:1-LPC to 16:0-LPC in plasma (C57BL/6J mice [2]): increased to normal level
- hepatic TG content (C57BL/6J mice [2]; vs control mice): still higher than that of control mice
- liver size (C57BL/6J mice [2]; vs control mice): still higher than that of control mice

- levels of monounsaturated-LPCs in plasma (C57BL/6J mice [4]; A + E′ group): further decreased
- TG levels in plasma (C57BL/6J mice [4]; A + E′ vs E′ group): markedly elevated
- ratio of unsaturated-LPCs to saturated-LPCs (C57BL/6J mice [4]; A + E′ vs E′ group): significantly reduced
Molecule: CNC(=O)c1cccc(NC(=O)N2CCC(Oc3ccccc3Cl)CC2)c1 [A939572]
- SCD1 expression in liver (Western blot) ([3]; A939572 10 mg/kg/day i.p. + 100 mg/kg 1′-hydroxyelemicin, A + E′ group): significantly decreased

Molecule: C=CCc1cc(OC)c(OC)c(OC)c1 [elemicin, 3,4,5-trimethoxyallylbenzene]
- SCD1 protein in liver (Western blot) [3, 13]: decreased
- mRNA levels of Scd1 in liver [3, 13]: clearly decreased
- histopathological analysis of hepatic tissue (C57BL/6J mice [5]; 500 mg/kg oral every 24 h for 3 weeks, H&E): cytoplasmic pale staining, hepatocyte swelling and the cytoplasm seemed abnormal around the central vein
- TG levels in liver (C57BL/6J mice [5]; [14]): significantly elevated
- TG levels in plasma (C57BL/6J mice [5]; [14]): significantly elevated
- liver weights (hepatic index) (C57BL/6J mice [5]; [14]): increased
- serum ALT (C57BL/6J mice [5]; [14]): no significant changes
- total plasma GSH and GSSG (C57BL/6J mice [5]; [14]): reduced
- ratios of 18:1-LPC to 18:0-LPC and 16:1-LPC to 16:0-LPC in plasma (C57BL/6J mice [5]; [15]): dramatically reduced
- saturated LPC (18:0-LPC) in plasma (C57BL/6J mice [5]; [15]): significantly increased
- unsaturated LPCs (18:1-, 18:2-, 16:1-, 20:4-LPC) in plasma (C57BL/6J mice [5]; [15]): obviously reduced
- Vmax (human recombinant CYP2A6; 1′-hydroxyelemicin formation from elemicin, mean ± SD): 0.524 ± 0.110 nmol min^−1 nmol P450^−1
- in vitro catalytic efficiency (human recombinant CYP2A6; Vmax/Km × 1000 μL): 0.520 μL min^−1 nmol P450^−1
- Vmax (human recombinant CYP1A1): 1.80 ± 0.045 nmol ● min^−1 nmol ● CYP^−1
- in vitro catalytic efficiency (human recombinant CYP1A1; Vmax/Km × 1000 μL): 140.062 μL min^−1 nmol P450^−1
- hepatomegaly (C57BL/6J mice [6]; 100 mg/kg for 3 days, mice): did not result in hepatomegaly

- inhibitory effect against 1′-hydroxyelemicin generation ([1]; inhibitor 1 μM (CYP1A1/2)): relative higher inhibitory effects
Molecule: O=c1cc(-c2ccccc2)oc2c1ccc1ccccc12 [α-naphthoflavone]
- elemicin-induced hepatomegaly (C57BL/6J mice [7]): significantly alleviate

- GSH adduct in urine [8]: observed in the urine
Molecule: C=CC(O)c1cc(OC)c(OC)c(OC)c1 (stereo not shown) [1′-hydroxyelemicin]
- SCD1 protein in liver (Western blot) [3, 16]: decreased
- mRNA levels of Scd1 in liver [3, 16]: clearly decreased
- liver index compared with the same dose of elemicin (C57BL/6J mice [6]; mouse, in vivo): higher

B1: human recombinant CYP1A2 (Homo sapiens) (protein)
chain: MALSQSVPFSATELLLASAIFCLVFWVLKGLRPRVPKGLKSPPEPWGWPLLGHVLTLGKNPHLALSRMSQRYGDVLQIRIGSTPVLVLSRLDTIRQALVRQGDDFKGRPDLYTSTLITDGQSLTFSTDSGPVWAARRRLAQNALNTFSIASDPASSSSCYLEEHVSKEAKALISRLQELMAGPGHFDPYNQVVVSVANVIGAMCFGQHFPESSDEMLSLVKNTHEFVETASSGNPLDFFPILRYLPNPALQRFKAFNQRFLWFLQKTVQEHYQDFDKNSVRDITGALFKHSKKGPRASGNLIPQEKIVNLVNDIFGAGFDTVTTAISWSLMYLVTKPEIQRKIQKELDTVIGRERRPRLSDRPQLPYLEAFILETFRHSSFLPFTIPHSTTRDTTLNGFYIPKKCCVFVNQWQVNHDPELWEDPSEFRPERFLTADGTAINKPLSEKMMLFGMGKRRCIGEVLAKWEIFLFLAILLQQLEFSVPPGVKVDLTPIYGLTMKHARCEHVQARLRFSIN
- Km [9]: 15.850 ± 3.067 µM
- kcat [9]: 0.0067 ± 0.00035 s⁻¹
- kcat/Km [9]: 423 M⁻¹ s⁻¹

B2: human recombinant CYP2A6 (Homo sapiens) (protein)
chain: T1 sequence (P11509 1-494)
- Km [10]: 1007.000 ± 293.000 µM

B3: human recombinant CYP1A1 (Homo sapiens) (protein)
chain: T2 sequence (P04798 1-512)
- Km [11]: 12.9 ± 1.26 µM and 12.880 ± 1.265 µM
- kcat/Km [11]: 140 μL min^−1 nmol CYP^−1

B4: human recombinant CYP2C19 (Homo sapiens) (protein)
chain: MDPFVVLVLCLSCLLLLSIWRQSSGRGKLPPGPTPLPVIGNILQIDIKDVSKSLTNLSKIYGPVFTLYFGLERMVVLHGYEVVKEALIDLGEEFSGRGHFPLAERANRGFGIVFSNGKRWKEIRRFSLMTLRNFGMGKRSIEDRVQEEARCLVEELRKTKASPCDPTFILGCAPCNVICSIIFQKRFDYKDQQFLNLMEKLNENIRIVSTPWIQICNNFPTIIDYFPGTHNKLLKNLAFMESDILEKVKEHQESMDINNPRDFIDCFLIKMEKEKQNQQSEFTIENLVITAADLLGAGTETTSTTLRYALLLLLKHPEVTAKVQEEIERVIGRNRSPCMQDRGHMPYTDAVVHEVQRYIDLIPTSLPHAVTCDVKFRNYLIPKGTTILTSLTSVLHDNKEFPNPEMFDPRHFLDEGGNFKKSNYFMPFSAGKRICVGEGLARMELFLFLTFILQNFNLKSLIDPKDLDTTPVVNGFASVPPFYQLCFIPV
- Km [12]: 43.430 ± 3.613 µM
- kcat [12]: 0.00792 ± 0.0002 s⁻¹
- kcat/Km [12]: 182 M⁻¹ s⁻¹
